The text below walks through data of ChEMBL document CHEMBL3352720, “Novel alkylphospholipid-DTC hybrids as promising agents against endocrine related cancers acting via modulation of Akt-pathway” (Eur J Med Chem, 2014).

One assay concerns MDA-MB-231. The experiment in a line: Antiproliferative activity against human MDA-MB-231 cells assessed as inhibition of cell proliferation incubated for 18 hrs followed by MTT addition for 4 hrs by MTT assay. It is filed as functional, cell-based. In short, it runs like this:
(§1)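 MTT assay. Cells were grown in DMEM with 10% FBS at 37 °C, 5% CO2, 90% relative humidity. 1 × 10⁴ cells per well were seeded and held 24 h, then exposed to compounds diluted in culture medium for 18 h. MTT (5 mg/mL stock) was added for a further 4 h.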

Assay [1] concerns MCF7. As to the kind of experiment: Antiproliferative activity against human MCF7 cells assessed as inhibition of cell proliferation incubated for 18 hrs followed by MTT addition for 4 hrs by MTT assay. It is filed as functional, cell-based. In short, it runs like this: as §1
Background: Tetrazolium dyes change colour on reduction, which living cells bring about.

The test system of the next assay is HEK293. As to the kind of experiment: Antiproliferative activity against HEK293 cells assessed as inhibition of cell proliferation incubated for 18 hrs followed by MTT addition for 4 hrs by MTT assay. It is filed as cell-based. Conditions: Homo sapiens. In outline: as §1
Assay [2] in a line: Antiproliferative activity against human PC3 cells assessed as inhibition of cell proliferation incubated for 18 hrs followed by MTT addition for 4 hrs by MTT assay. In kind it is functional, cell-based. Conditions: PC-3. In short, it runs like this: as §1
Assay [3] is described as follows: Antiproliferative activity against human DU145 cells assessed as inhibition of cell proliferation incubated for 18 hrs followed by MTT addition for 4 hrs by MTT assay. It is filed as functional, cell-based. The following applies: DU-145. In outline: as §1
In assay [4] the test system is MCF7. As to the kind of experiment: Induction of mitochondrial membrane potential loss in human MCF7 cells assessed as increase in JC1 dye monomer green fluorescence incubated for 24 hrs by JC1 dye based flow cytometry (reference value: 1.78%). It is filed as functional. Background: In flow cytometry, cells or beads pass a laser one at a time.
Assay [5] deals with MCF7. As to the kind of experiment: Induction of cell cycle arrest in human MCF7 cells assessed as accumulation at G0/G1 phase incubated for 24 hrs by propidium iodide staining based FACS assay (reference value: 53.32%). It is filed as functional.
For assay [6], the system named is MCF7. The experiment in a line: Induction of cell cycle arrest in human MCF7 cells assessed as accumulation at S phase incubated for 24 hrs by propidium iodide staining based FACS assay (reference value: 45.21%). In kind it is functional.
For assay [7], the system named is MCF7. The experiment in a line: Induction of cell cycle arrest in human MCF7 cells assessed as accumulation at G2/M phase incubated for 24 hrs by propidium iodide staining based FACS assay (reference value: 1.47%). It is filed as functional.
The subject of assay [8] is MCF7. As to the kind of experiment: Induction of cell cycle arrest in human MCF7 cells assessed as accumulation at sub-diploid phase incubated for 24 hrs by propidium iodide staining based FACS assay (reference value: 7.26%). In kind it is functional.
Assay [9] concerns MCF7. The experiment in a line: Induction of apoptosis in human MCF7 cells assessed as viable cells level incubated for 24 hrs by annexin-V and propidium iodide staining based flow cytometry (reference value: 89.58%). It is filed as functional.
In assay [10] the test system is MCF7. As to the kind of experiment: Induction of apoptosis in human MCF7 cells assessed as early apoptotic cells level incubated for 24 hrs by annexin-V and propidium iodide staining based flow cytometry (reference value: 6.42%). In kind it is functional.
In assay [11] the test system is MCF7. As to the kind of experiment: Induction of apoptosis in human MCF7 cells assessed as late apoptotic cells level incubated for 24 hrs by annexin-V and propidium iodide staining based flow cytometry (reference value: 1.85%). In kind it is functional.
Assay [12] concerns MCF7. The experiment in a line: Induction of apoptosis in human MCF7 cells assessed as necrotic cells level incubated for 24 hrs by annexin-V and propidium iodide staining based flow cytometry (reference value: 2.15%). It is filed as functional.

Turning to `CCCCCCOP(=O)(O)OCCSC(=S)N1CCCCCC1`, the half-maximal inhibitory concentration (IC50) with MDA-MB-231 was 17.2 µM; in the assay with MCF7 [1], 55 µM; with HEK293 it was 70.5 µM; in assay [2] it was over 100 µM; in assay [3], 77.4 µM.

As to `CCCCCCCCOP(=O)(O)OCCSC(=S)N1CCCC1`, the IC50 with MDA-MB-231 was 69 µM; in the assay on MCF7 [1] it was 53 µM; in the assay with HEK293, 28.3 µM; in assay [2], over 100 µM; in assay [3], 47.1 µM.

In the case of `CCCCCCOP(=O)(O)OCCSC(=S)N1CCCCC1`, the IC50 with MDA-MB-231 was 85 µM; in the assay on MCF7 [1], 62 µM; with HEK293 it was over 100 µM; in [2], over 100 µM; in assay [3] it was over 100 µM.

Turning to `CCCCCCCCCCCCCCCCOP(=O)(O)OCCSC(=S)N1CCN(C)CC1`, the IC50 in the assay with MDA-MB-231 was over 100 µM; with MCF7 [1] it was over 100 µM; in the assay with HEK293 it was over 100 µM; in assay [2], 95.2 µM; in assay [3], 49.3 µM.

As to `CCCOP(=O)(O)OCCSC(=S)N1CCN(C)CC1`, the IC50 in the assay with MDA-MB-231 is 62 µM; in the assay with MCF7 [1], 59 µM; in the assay with HEK293, 39.6 µM; in assay [2] it was over 100 µM; in assay [3], over 100 µM.

Consider `CCCCCCCCCCCCCCCCOP(=O)(O)OCCSC(=S)N1CCCC1`, for which the 50% inhibitory concentration (IC50) with MDA-MB-231 was 69 µM; in the assay with MCF7 [1], 72 µM; with HEK293, over 100 µM; in [2], 65.7 µM; in assay [3] it was 28.9 µM.

On to `CCCCCCCCCCCCCCCCOP(=O)([O-])OCC[N+](C)(C)C` [MILTEFOSINE], for which the Activity amounted to 50.05% with MCF7 [4]; 64.8% in the assay with MCF7 [5]; 33.07% in the assay with MCF7 [6]; 2.14% in the assay on MCF7 [7]; 3.48% in the assay on MCF7 [8]; 43.6% in the assay with MCF7 [9]. For the same compound, the Activity in the assay with MCF7 [10] is listed as 44.84%; in the assay with MCF7 [11], 9.43%; in the assay with MCF7 [12], 2.15%. In addition, the IC50 was 2.08 µM with MDA-MB-231, 34.7 µM with MCF7 [1], 19.9 µM in assay [2] and 25.8 µM in [3].

For `CCCCCCCCOP(=O)(O)OCCSC(=S)N1CCCCCC1`, the IC50 in the assay on MDA-MB-231 was 27 µM; with MCF7 [1], 78 µM; with HEK293, over 100 µM; in assay [2], 56.8 µM; in assay [3], 59.1 µM.

Turning to `CCCCCCCCCCCCCCCCOP(=O)(O)OCCSC(=S)N1CCCCCC1`, the half-maximal inhibitory concentration (IC50) in the assay with MDA-MB-231 is over 100 µM; in the assay with MCF7 [1] it was over 100 µM; with HEK293, over 100 µM; in assay [2], 32.1 µM; in [3], 17.6 µM.

Turning to `CCCCCCOP(=O)(O)OCCSC(=S)N1CCCC1`, the IC50 is 54 µM with MDA-MB-231; 100 µM with MCF7 [1]; over 100 µM with HEK293; over 100 µM in [2]; over 100 µM in [3].

As to `CCCOP(=O)(O)OCCSC(=S)N1CCCCC1`, the IC50 in the assay on MDA-MB-231 was 68 µM; in the assay with MCF7 [1] it was over 100 µM; with HEK293, over 100 µM; in [2], over 100 µM; in assay [3], over 100 µM.

On to `CCCCCCCCCCOP(=O)(O)OCCSC(=S)N1CCN(C)CC1`, for which the IC50 with MDA-MB-231 is 29 µM; with MCF7 [1] it was 99.6 µM; in the assay with HEK293, over 100 µM; in assay [2], 80 µM; in assay [3] it was 82.3 µM.

Regarding `CCCOP(=O)(O)OCCSC(=S)N1CCCCCC1`, the IC50 in the assay with MDA-MB-231 is 38 µM; in the assay with MCF7 [1] it was 74 µM; with HEK293, 54 µM; in assay [2], over 100 µM; in assay [3], 86.1 µM.

Turning to `CCCCCCCCOP(=O)(O)OCCSC(=S)N1CCCCC1`, the IC50 in the assay with MDA-MB-231 was 11.9 µM; in the assay with MCF7 [1], 26 µM; in the assay with HEK293, 69 µM; in [2], over 100 µM; in assay [3] it was over 100 µM.

Regarding `CCCCCCCCCCOP(=O)(O)OCCSC(=S)N1CCCC1`, the IC50 in the assay on MDA-MB-231 was 67 µM; in the assay on MCF7 [1] it was 70 µM; in the assay with HEK293, over 100 µM; in [2], 56.1 µM; in [3] it was 46.1 µM.

In the case of `CCCCCCCCCCOP(=O)(O)OCCSC(=S)N1CCCCCC1`, the IC50 with MDA-MB-231 turned out to be 11.4 µM; in the assay on MCF7 [1] it was 43.3 µM; in the assay with HEK293, 70 µM; in [2] it was 32.9 µM; in assay [3] it was 23.9 µM.

Turning to `CCCCCCOP(=O)(O)OCCSC(=S)N1CCN(C)CC1`, the IC50 was 73 µM in the assay on MDA-MB-231; 58 µM in the assay on MCF7 [1]; over 100 µM in the assay with HEK293; over 100 µM in assay [2]; over 100 µM in assay [3].

`CCCOP(=O)(O)OCCSC(=S)N1CCCC1`: the IC50 with MDA-MB-231 is 67 µM; in the assay with MCF7 [1] it was 73 µM; in the assay on HEK293, over 100 µM; in assay [2] it was over 100 µM; in [3], over 100 µM.

Turning to `CCCCCCCCOP(=O)(O)OCCSC(=S)N1CCN(C)CC1`, the IC50 with MDA-MB-231 was 58.5 µM; in the assay on MCF7 [1], 46 µM; in the assay on HEK293, 86 µM; in [2], over 100 µM; in [3] it was over 100 µM.

By IC50 is commonly meant the point on the concentration scale where inhibition reaches its midpoint.
